ChEMBL document CHEMBL3525942, “Disposition and metabolism of [14C]SB-649868, an orexin 1 and 2 receptor antagonist, in humans” (Drug Metab Dispos, 2011)

Key:
[1] = Drug level in human urine treated with [14C]SB-649868 at 30 mg, po single dose after 0 to 72 hrs by HPLC-MSn analysis; settings: in vivo, 0-72 h
[2] = tested on: Plasma; test: Drug level in human plasma assessed as radioactivity treated with [14C]SB-649868 at 30 mg, po single dose after 48 hrs by HPLC-MSn analysis; assay type: ADME, organism-based; design: dosed compound name [14C]SB-649868; settings: in vivo
How it was run: (§1)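 Plasma taken 3, 12, 24 and 48 h after one oral 30 mg [14C] dose, extracted, and run on radio-HPLC: C8 column, 45 mM ammonium acetate pH 3.8 and acetonitrile gradient, 1 ml/min. Fractions collected into scintillant plates and counted 5 min. Extraction recovery measured; data corrected when recovery was <85%. Values are % of plasma radioactivity, BQL 1%; n=7 at 3 and 12 h.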

[3] = Drug level in human feces treated with [14C]SB-649868 at 30 mg, po single dose by HPLC-MSn analysis; settings: in vivo
[4] = tested on: Plasma; test: Drug level in human plasma assessed as radioactivity treated with [14C]SB-649868 at 30 mg, po single dose after 24 hrs by HPLC-MSn analysis; assay type: ADME, organism-based; design: dosed compound name [14C]SB-649868; settings: in vivo
How it was run: as §1

[5] = tested on: Plasma; test: Drug level in human plasma assessed as radioactivity treated with [14C]SB-649868 at 30 mg, po single dose after 12 hrs by HPLC-MSn analysis; assay type: ADME, organism-based; design: dosed compound name [14C]SB-649868; settings: in vivo
How it was run: as §1

[6] = tested on: Plasma; test: Drug level in human plasma assessed as radioactivity treated with [14C]SB-649868 at 30 mg, po single dose after 3 hrs by HPLC-MSn analysis; assay type: ADME, organism-based; design: dosed compound name [14C]SB-649868; settings: in vivo
How it was run: as §1

| Structure (SMILES) | Compound recovery [1] | Compound recovery [2] | Compound recovery [3] | Compound recovery [4] | Compound recovery [5] | Compound recovery [6] |
| --- | --- | --- | --- | --- | --- | --- |
| Cc1nc(C(=O)N2CCCC[C@H]2CN)c(-c2ccc(F)cc2)s1 | 0.6% | 3% | 1.5% | 1.9% | 1% | 1.3% |
| Cc1nc(C(=O)N[C@@H](CCCC(=O)O)CNC(=O)c2cccc3occc23)c(-c2ccc(F)cc2)s1 | Below quantification limit |  | 1.1% |  |  |  |
